Assay [1] deals with Respiratory syncytial virus. Nature of the assay: Antiviral activity against RSV RSS in Hep2 cells by whole cell XTT assay. The format is functional, organism-based. The note with it: human respiratory syncytial virus, HEp-2. A digest of the protocol: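 Primary whole-cell assay with XTT read-out of infected cells. Parallel cultures without virus were run to measure compound cytotoxicity. IC50 values were derived.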
(Tetrazolium assays rely on reduction of a dye to a coloured formazan, in cell work by metabolically active cells.)

For assay [2], the system named is HEp-2. Nature of the assay: Cytotoxicity against Hep2 cell at 50 uM. The note with it: Homo sapiens. Type of assay: functional, cell-based. A digest of the protocol: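 Run alongside the whole-cell antiviral XTT assay, without virus, to measure compound toxicity to the cells. The read-out is XTT.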

pIC50: −log10 of the molar value.

In the case of `O=C(NC1N=C(c2ccc(C(F)(F)F)cc2)c2ccccc2NC1=O)c1ccco1` (centres undefined), in assay [1], the pIC50 (commonly the IC50 on a negative log10 scale, so that one unit is a factor of ten) is less than 4.30. For the same compound, the Activity entry in assay [2] was “Not toxic”.
On to `COc1cc([N+](=O)[O-])ccc1C(=O)NC1N=C(c2ccccc2)c2ccccc2N(C)C1=O` (centres undefined), for which the pIC50 in assay [1] was less than 4.30. In addition, the Activity entry in assay [2] was “Not toxic”.
Regarding `O=C(NC1N=C(c2cccc(C(F)(F)F)c2)c2ccccc2NC1=O)c1ccco1` (centres undefined), the pIC50 in assay [1] is 4.73. Also, in assay [2], the Activity entry is “Not toxic”.
Turning to `O=C(NC1N=C(c2ccccc2)c2ccccc2NC1=O)C1CCCCC1` (centres undefined), the Activity result in assay [2] was “Not toxic”.
On to `CCN(CC)C1N=C(c2ccccc2)c2ccccc2NC1=O` (centres undefined), for which the negative logarithm of the IC50 (pIC50) in assay [1] is less than 4.30. For the same compound, the Activity result in assay [2] is “Not toxic”.
The matching figures for `Cc1cc(C(=O)NC2N=C(c3ccccc3)c3ccccc3NC2=O)oc1C` (centres undefined): 5.55 and “Not toxic”.
The like results for `COc1cc(S(C)(=O)=O)ccc1C(=O)NC1N=C(c2ccccc2)c2ccccc2NC1=O` (centres undefined) were, in that order, 5.70 and “Not toxic”.
As for `COc1cccc(C2=NC(NC(=O)c3ccccc3OC)C(=O)Nc3ccccc32)c1` (centres undefined), the pIC50 in assay [1] is less than 4.30. Moreover, the Activity entry in assay [2] was “Not toxic”.
The matching figures for `O=C(NC1N=C(c2ccccc2)c2ccccc2NC1=O)c1cccc([N+](=O)[O-])c1` (centres undefined): 5.13 and “Not toxic”.
The matching figures for `O=C(NC1N=C(c2ccccc2)c2ccccc2NC1=O)c1ccc([N+](=O)[O-])cc1` (centres undefined): 5.17 and “Not toxic”.
The like results for `CNc1ccccc1C(=O)NC1N=C(c2ccccc2)c2ccccc2NC1=O` (centres undefined) were, in that order, 5.02 and “Not toxic”.
On to `CN(C)c1ccccc1C(=O)NC1N=C(c2ccccc2)c2ccccc2NC1=O` (centres undefined), for which the pIC50 in assay [1] is 5.32. Moreover, the Activity result in assay [2] was “Not toxic”.
The like results for `COc1ccc2c(c1)C(c1ccccc1)=NC(NC(=O)c1ccccc1OC)C(=O)N2` (centres undefined) were, in that order, less than 4.30 and “Not toxic”.
The like results for `COc1cc2c(cc1OC)C(c1ccccc1)=NC(NC(=O)c1ccccc1OC)C(=O)N2` (centres undefined) were, in that order, less than 4.30 and “Not toxic”.
The matching figures for `O=C(NC1N=C(c2ccccc2)c2ccccc2NC1=O)c1ccc(N2CCOCC2)cc1Cl` (centres undefined): 5.47 and “Not toxic”.
In the case of `COc1ccc(CNC2N=C(c3ccccc3)c3ccccc3NC2=O)cc1` (centres undefined), the Activity result in assay [2] is “Not toxic”.
In turn, `CC(C)(C)C(=O)NC1N=C(c2ccccc2)c2ccccc2NC1=O` (centres undefined) showed a pIC50 in assay [1] of 4.78. The Activity entry in assay [2] is “Not toxic”.
The matching figures for `COc1ccccc1C(=O)NC1N=C(c2ccccc2F)c2cc(Cl)ccc2NC1=O` (centres undefined): 4.58 and “Not toxic”.
The like results for `CN1C(=O)C(NC(=O)Nc2ccccc2F)N=C(c2ccccc2)c2ccccc21` (centres undefined) were, in that order, less than 4.30 and “Not toxic”.
`COc1ccc(C(=O)NC2N=C(C)c3ccccc3NC2=O)cc1` (centres undefined): the pIC50 in assay [1] is less than 4.30. The Activity result in assay [2] is “Not toxic”.
The matching figures for `COc1ccc(C2=NC(NC(=O)c3ccccc3OC)C(=O)Nc3ccccc32)cc1` (centres undefined): less than 4.30 and “Not toxic”.
The matching figures for `COc1ccccc1CNC1N=C(c2ccccc2)c2ccccc2NC1=O` (centres undefined): 4.56 and “Not toxic”.
As for `CCOc1ccccc1C(=O)NC1N=C(c2ccccc2)c2ccccc2NC1=O` (centres undefined), in assay [1], the pIC50 was 5.44. In addition, the Activity entry in assay [2] is “Not toxic”.
The matching figures for `COc1ccccc1C(=O)NC1N=C(c2ccccc2)c2cc(Cl)ccc2NC1=O` (centres undefined): 5.21 and “Not toxic”.
The like results for `O=C(Nc1ccccc1F)OC1N=C(c2ccccc2)c2ccccc2NC1=O` (centres undefined) were, in that order, 4.79 and “Not toxic”.
The matching figures for `O=C(NC1N=C(c2cccc(Cl)c2)c2ccccc2NC1=O)c1ccco1` (centres undefined): 5.16 and “Not toxic”.
For `O=C(NC1N=C(c2ccccc2)c2ccccc2NC1=O)c1ccccc1CN1CCOCC1` (centres undefined), in assay [1], the pIC50 is 4.68. Also, the Activity entry in assay [2] is “Not toxic”.
The like results for `O=C(NC1N=C(c2ccccc2F)c2cc(Cl)ccc2NC1=O)c1ccco1` (centres undefined) were, in that order, 4.38 and “Not toxic”.
The like results for `O=C(NC1N=C(c2ccccc2)c2ccc(Cl)cc2NC1=O)c1cccs1` (centres undefined) were, in that order, 4.57 and “Not toxic”.
With `O=C(NC1N=C(c2ccccc2)c2ccccc2NC1=O)c1cccc(OC(F)(F)F)c1` (centres undefined), in assay [1], the pIC50 was 4.84. The Activity entry in assay [2] was “Not toxic”.
In assay [1], `O=C(NC1N=C(c2ccccc2)c2ccccc2NC1=O)c1ccccc1C1CCCCC1` (centres undefined) gave a pIC50 of less than 4.30. For the same compound, the Activity result in assay [2] was “Not toxic”.
The like results for `CCN(CC)C(=O)NC1N=C(c2ccccc2)c2ccccc2NC1=O` (centres undefined) were, in that order, 4.68 and “Not toxic”.
The like results for `O=C(NC1N=C(c2ccccc2)c2ccccc2NC1=O)c1ccccc1` (centres undefined) were, in that order, 5.26 and “Not toxic”.
With `O=C1Nc2ccccc2C(c2ccccc2)=NC1N1CCOCC1` (centres undefined), the pIC50 in assay [1] was less than 4.30. The Activity entry in assay [2] is “Not toxic”.
The matching figures for `O=C(Nc1ccccc1F)NC1N=C(C2CCCCC2)c2ccccc2NC1=O` (centres undefined): less than 4.30 and “Not toxic”.
In assay [1], `O=C1Nc2ccccc2C(c2ccccc2)=NC1NC(=O)N1CCOCC1` (centres undefined) had a pIC50 of 5.01. For the same compound, the Activity result in assay [2] is “Not toxic”.
The matching figures for `COc1cc([N+](=O)[O-])ccc1C(=O)N(C)C1N=C(c2ccccc2)c2ccccc2NC1=O` (centres undefined): 4.60 and “Not toxic”.
In assay [1], `COc1ccc(C(=O)NC2N=C(c3ccccc3)c3ccccc3NC2=O)cc1` (centres undefined) had a pIC50 of 5.44. Also, in assay [2], the Activity result is “Not toxic”.
The matching figures for `COc1ccccc1C(=O)NC1N=C(c2cccc(C(F)(F)F)c2)c2ccccc2NC1=O` (centres undefined): 4.78 and “Not toxic”.
For the compound `COc1ccccc1C(=O)NC1N=C(c2ccc(F)cc2)c2ccccc2NC1=O` (centres undefined), the pIC50 in assay [1] is 4.78. Also, the Activity entry in assay [2] is “Not toxic”.
The compound `O=C(NC1N=C(c2ccccc2)c2ccccc2NC1=O)c1ccccc1OC(F)(F)F` (centres undefined) showed a pIC50 in assay [1] of 4.84. For the same compound, in assay [2], the Activity result is “Not toxic”.
The like results for `O=C(NC1N=C(C2CCCCC2)c2ccccc2NC1=O)c1ccco1` (centres undefined) were, in that order, less than 4.30 and “Not toxic”.
In assay [1], `O=C(NC1N=C(c2ccccc2)c2ccccc2NC1=O)c1cccs1` (centres undefined) had a pIC50 of 5.25. For the same compound, in assay [2], the Activity result was “Not toxic”.
As to `CCCOc1ccccc1C(=O)NC1N=C(c2ccccc2)c2ccccc2NC1=O` (centres undefined), the negative-log IC50 (pIC50) in assay [1] was 4.40. Also, in assay [2], the Activity result is “Not toxic”.
Compound `COc1ccc(C(=O)NC2N=C(c3ccccc3)c3ccccc3NC2=O)c(OC)c1` (centres undefined) gave a pIC50 in assay [1] of 5.68. Also, the Activity entry in assay [2] is “Not toxic”.
The like results for `O=C(NC1N=C(c2ccccc2)c2ccccc2NC1=O)c1cccc(C(F)(F)F)c1` (centres undefined) were, in that order, 5.12 and “Not toxic”.
The like results for `CN1CCN(C(=O)NC2N=C(c3ccccc3)c3ccccc3NC2=O)CC1` (centres undefined) were, in that order, 5.03 and “Not toxic”.
The matching figures for `O=C1Nc2ccccc2C(c2ccccc2)=NC1NC(=O)C1CCCO1` (centres undefined): 4.76 and “Not toxic”.

Values taken from ChEMBL document CHEMBL1146087, “1,4-Benzodiazepines as inhibitors of respiratory syncytial virus” (J Med Chem, 2006).
